In ChEMBL document CHEMBL3621107, “Ring fusion strategy for synthesis and lead optimization of sulfur-substituted anthra[1,2-c][1,2,5]thiadiazole-6,11-dione derivatives as promising scaffold of antitumor agents” (Eur J Med Chem, 2015):

Key:
Assay type in all cases: functional
MOLT-4 = assay: Cytotoxicity against human MOLT4 cells after 48 hrs by SRB assay; conditions: MOLT-4, 48 h
Outline: (§1)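 Second-stage NCI-60 panel run by the NCI Developmental Therapeutics Program, covering nine tumour subpanels. Five concentrations were tested: 0.01, 0.1, 1, 10 and 100 μM. Percentage growth at each level was plotted against log10 drug concentration. GI50, TGI and LC50 were read from these dose-response curves. Subpanel MID values were divided into the full-panel MID to give selectivity ratios.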

SR = assay: Cytotoxicity against human SR cells after 48 hrs by SRB assay
Outline: (§2)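 NCI-60 five-dose study run by NCI DTP at 0.01, 0.1, 1, 10 and 100 µM. Percentage growth at each level was plotted against log10 concentration for each line, and GI50, TGI and LC50 were read from the dose-response curves.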

NCI-H23 = assay: Cytotoxicity against human NCI-H23 cells after 48 hrs by SRB assay; conditions: NCI-H23, 48 h; outline: as §1
NCI-H460 = assay: Cytotoxicity against human NCI-H460 cells after 48 hrs by SRB assay; conditions: NCI-H460, 48 h; outline: as §1
HCC 2998 = assay: Cytotoxicity against human HCC2998 cells after 48 hrs by SRB assay; conditions: HCC 2998, 48 h
Outline: (§3)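 NCI-60 human tumour cell panel screen, second stage, run by the NCI Developmental Therapeutics Program. Compounds were tested at five concentrations (0.01, 0.1, 1, 10 and 100 μM). Percentage growth was plotted against log10 concentration for each cell line. GI50, TGI and LC50 were taken from these dose-response curves.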

HT-29 = assay: Cytotoxicity against human HT-29 cells after 48 hrs by SRB assay; conditions: HT-29, 48 h; outline: as §3
KM12 = assay: Cytotoxicity against human KM12 cells after 48 hrs by SRB assay; conditions: KM12, 48 h; outline: as §3
SW-620 = assay: Cytotoxicity against human SW620 cells after 48 hrs by SRB assay; conditions: SW-620, 48 h; outline: as §2
SNB-19 = assay: Cytotoxicity against human SNB19 cells after 48 hrs by SRB assay; conditions: SNB-19, 48 h; outline: as §1
U-251 = assay: Cytotoxicity against human U251 cells after 48 hrs by SRB assay; conditions: U-251, 48 h; outline: as §2
LOX IMVI = assay: Cytotoxicity against human LOXIMVI cells after 48 hrs by SRB assay; conditions: for CC50: read-out: LC50 (the source's name); outline: as §3
Malme-3M = assay: Cytotoxicity against human MALME-3M cells after 48 hrs by SRB assay; outline: as §3
MDA-MB-435 = assay: Cytotoxicity against human MDA-MB-435 cells after 48 hrs by SRB assay; conditions: MDA-MB-435, 48 h; outline: as §1
SK-MEL-5 = assay: Cytotoxicity against human SK-MEL-5 cells after 48 hrs by SRB assay; conditions: SK-MEL-5, 48 h; outline: as §1
UACC-257 = assay: Cytotoxicity against human UACC257 cells after 48 hrs by SRB assay; conditions: UACC-257, 48 h; outline: as §2
IGROV-1 = assay: Cytotoxicity against human IGROV1 cells after 48 hrs by SRB assay; conditions: IGROV-1, 48 h; outline: as §3
CAKI-1 = assay: Cytotoxicity against human Caki1 cells after 48 hrs by SRB assay; conditions: CAKI-1, 48 h; outline: as §3
RXF 393 = assay: Cytotoxicity against human RXF393 cells after 48 hrs by SRB assay; conditions: RXF 393, 48 h; outline: as §1
SN12C = assay: Cytotoxicity against human SN12C cells after 48 hrs by SRB assay; conditions: for CC50: read-out: LC50 (the source's name); outline: as §1
TK-10 = assay: Cytotoxicity against human TK10 cells after 48 hrs by SRB assay; conditions: TK-10, 48 h; outline: as §2
UO-31 = assay: Cytotoxicity against human UO31 cells after 48 hrs by SRB assay; conditions: UO-31, 48 h; outline: as §2
DU-145 = assay: Cytotoxicity against human DU145 cells after 48 hrs by SRB assay; conditions: DU-145, 48 h; outline: as §3
MDA-MB-231 = assay: Cytotoxicity against human MDA-MB-231 cells after 48 hrs by SRB assay; conditions: MDA-MB-231, 48 h; outline: as §1
[1] = Cytotoxicity against human Hs578T cells after 48 hrs by SRB assay; conditions: Hs-578T; outline: as §3
T47D = assay: Cytotoxicity against human T47D cells after 48 hrs by SRB assay; outline: as §2
MDA-MB-468 = assay: Cytotoxicity against human MDA-MB-468 cells after 48 hrs by SRB assay; conditions: MDA-MB-468, 48 h; outline: as §1
[2] = Cytotoxicity against human non-small cell lung cancer cells assessed as growth inhibition after 48 hrs by SRB assay; conditions: Cancer cell lines
Outline: (§4)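 Values come from the NCI-60 five-dose panel (0.01–100 µM). The subpanel MID is the mean GI50 over the lines of that tumour subpanel. The selectivity ratio is the full-panel MID divided by the subpanel MID; 3–6 is rated moderate and >6 high.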

[3] = Cytotoxicity against human renal cancer cells assessed as growth inhibition after 48 hrs by SRB assay; conditions: Cancer cell lines; outline: as §4
[4] = Cytotoxicity against human prostate cancer cells assessed as growth inhibition after 48 hrs by SRB assay; conditions: Cancer cell lines; outline: as §4
[5] = Cytotoxicity against human breast cancer cells assessed as growth inhibition after 48 hrs by SRB assay; conditions: Cancer cell lines; outline: as §4
ACHN = assay: Cytotoxicity against human ACHN cells after 48 hrs by SRB assay; outline: as §3

O=C1c2ccccc2C(=O)c2c1cc(SCc1ccccc1)c1nsnc21
GI50 (MOLT-4): 1.2 µM | LC50 (MOLT-4): > 50 µM | TGI (MOLT-4): 3.62 µM | GI50 (SR): 1.99 µM | LC50 (SR): > 50 µM | TGI (SR): 13.1 µM | GI50 (NCI-H23): 8.25 µM | LC50 (NCI-H23): > 50 µM | TGI (NCI-H23): > 50 µM | GI50 (NCI-H460): > 50 µM | LC50 (concentration killing 50% of cells) (NCI-H460): 32.8 µM | TGI (NCI-H460): 16.8 µM | GI50 (HCC 2998): > 50 µM | LC50 (HCC 2998): > 50 µM | TGI (HCC 2998): > 50 µM | GI50 (HT-29): > 50 µM | LC50 (HT-29): > 50 µM | TGI (HT-29): > 50 µM | GI50 (KM12): 19.5 µM | LC50 (concentration killing 50% of cells) (KM12): > 50 µM | TGI (KM12): > 50 µM | GI50 (SW-620): 9.99 µM | LC50 (50% lethal concentration) (SW-620): 35.1 µM | TGI (SW-620): 18.7 µM | GI50 (SNB-19): 12.7 µM | LC50 (SNB-19): > 50 µM | TGI (SNB-19): 38.8 µM | GI50 (U-251): 6.46 µM | LC50 (U-251): 30.3 µM | TGI (U-251): 14 µM | GI50 (LOX IMVI): 5.68 µM | TGI (LOX IMVI): 12.8 µM | CC50 (LOX IMVI): 29.1 µM | GI50 (Malme-3M): 11 µM | LC50 (Malme-3M): 44.6 µM | TGI (Malme-3M): 22.2 µM | GI50 (MDA-MB-435): 9.19 µM | LC50 (MDA-MB-435): 37.3 µM | TGI (MDA-MB-435): 18.5 µM | GI50 (SK-MEL-5): 7.17 µM | LC50 (SK-MEL-5): 49.8 µM | TGI (SK-MEL-5): 21.2 µM | GI50 (UACC-257): 9.05 µM | LC50 (UACC-257): 35.4 µM | TGI (UACC-257): 17.1 µM | GI50 (IGROV-1): 6.06 µM | LC50 (IGROV-1): 38.9 µM | TGI (IGROV-1): 15.4 µM | GI50 (CAKI-1): 9.68 µM | LC50 (concentration causing 50% net cell kill) (CAKI-1): > 50 µM | TGI (CAKI-1): 26.2 µM | GI50 (RXF 393): 7.2 µM | LC50 (concentration killing 50% of cells) (RXF 393): 27.4 µM | TGI (RXF 393): 14 µM | GI50 (SN12C): 7.16 µM | TGI (SN12C): 14.5 µM | CC50 (SN12C): 29.3 µM | GI50 (TK-10): 32 µM | LC50 (concentration killing 50% of cells) (TK-10): > 50 µM | TGI (TK-10): > 50 µM | GI50 (UO-31): 7.83 µM | LC50 (UO-31): 43.5 µM | TGI (UO-31): 18.5 µM | GI50 (DU-145): 10.2 µM | LC50 (DU-145): 38.8 µM | TGI (DU-145): 19.9 µM | GI50 (MDA-MB-231): 5.14 µM | LC50 (concentration killing 50% of cells) (MDA-MB-231): 34.8 µM | TGI (MDA-MB-231): 13.4 µM | GI50 [1]: 17.3 µM | LC50 [1]: > 50 µM | TGI [1]: > 50 µM | GI50 (T47D): 1.16 µM | LC50 (concentration killing 50% of cells) (T47D): 42.9 µM | TGI (T47D): 5.29 µM | GI50 (MDA-MB-468): 0.89 µM | LC50 (MDA-MB-468): 4.21 µM | TGI (MDA-MB-468): 1.93 µM | GI50 [2]: 9.57 µM | GI50 [3]: 12.7 µM | GI50 [4]: 10.5 µM | GI50 [5]: 8 µM

O=C1c2ccccc2C(=O)c2c1cc(Sc1ccccc1Br)c1nsnc21
GI50 (MOLT-4): 7.21 µM | LC50 (MOLT-4): > 50 µM | TGI (MOLT-4): 41.2 µM | GI50 (SR): 17 µM | LC50 (SR): > 50 µM | TGI (SR): > 50 µM | GI50 (NCI-H23): 13.5 µM | LC50 (NCI-H23): > 50 µM | TGI (NCI-H23): > 50 µM | GI50 (NCI-H460): 36.1 µM | LC50 (concentration killing 50% of cells) (NCI-H460): > 50 µM | TGI (NCI-H460): > 50 µM | GI50 (HCC 2998): > 50 µM | LC50 (HCC 2998): > 50 µM | TGI (HCC 2998): > 50 µM | GI50 (HT-29): > 50 µM | LC50 (HT-29): > 50 µM | TGI (HT-29): > 50 µM | GI50 (KM12): 41.9 µM | LC50 (concentration killing 50% of cells) (KM12): > 50 µM | TGI (KM12): > 50 µM | GI50 (SW-620): 23.6 µM | LC50 (50% lethal concentration) (SW-620): > 50 µM | TGI (SW-620): > 50 µM | GI50 (SNB-19): 32.2 µM | LC50 (SNB-19): > 50 µM | TGI (SNB-19): > 50 µM | GI50 (U-251): 10.9 µM | LC50 (U-251): > 50 µM | TGI (U-251): 31.7 µM | GI50 (LOX IMVI): 12.6 µM | TGI (LOX IMVI): > 50 µM | CC50 (LOX IMVI): > 50 µM | GI50 (Malme-3M): 16.8 µM | LC50 (Malme-3M): > 50 µM | TGI (Malme-3M): 40.2 µM | GI50 (MDA-MB-435): 9.23 µM | LC50 (MDA-MB-435): 32.7 µM | TGI (MDA-MB-435): 17.4 µM | GI50 (SK-MEL-5): 5.08 µM | LC50 (SK-MEL-5): 24.3 µM | TGI (SK-MEL-5): 11.1 µM | GI50 (UACC-257): 8.56 µM | LC50 (UACC-257): > 50 µM | TGI (UACC-257): 20.9 µM | GI50 (IGROV-1): 19.1 µM | LC50 (IGROV-1): > 50 µM | GI50 (ACHN): 12.8 µM | LC50 (ACHN): > 50 µM | TGI (ACHN): 32.5 µM | GI50 (CAKI-1): 17.2 µM | LC50 (concentration causing 50% net cell kill) (CAKI-1): > 50 µM | TGI (CAKI-1): > 50 µM | GI50 (RXF 393): 9.14 µM | LC50 (concentration killing 50% of cells) (RXF 393): 42.2 µM | TGI (RXF 393): 19.6 µM | GI50 (SN12C): 10.5 µM | TGI (SN12C): 39.7 µM | CC50 (SN12C): > 50 µM | GI50 (TK-10): 29.7 µM | LC50 (concentration killing 50% of cells) (TK-10): > 50 µM | TGI (TK-10): > 50 µM | GI50 (UO-31): 14.9 µM | LC50 (UO-31): > 50 µM | TGI (UO-31): > 50 µM | GI50 (DU-145): 21.5 µM | LC50 (DU-145): > 50 µM | TGI (DU-145): > 50 µM | GI50 (MDA-MB-231): 7.52 µM | LC50 (concentration killing 50% of cells) (MDA-MB-231): > 50 µM | TGI (MDA-MB-231): 37.3 µM | GI50 [1]: 17.8 µM | LC50 [1]: > 50 µM | TGI [1]: > 50 µM | GI50 (T47D): 3.7 µM | LC50 (concentration killing 50% of cells) (T47D): > 50 µM | TGI (T47D): 18.3 µM | GI50 (MDA-MB-468): 0.95 µM | LC50 (MDA-MB-468): 4.2 µM | TGI (MDA-MB-468): 2 µM | GI50 [2]: 19.3 µM | GI50 [3]: 14.5 µM | GI50 [4]: 18.2 µM | GI50 [5]: 9.62 µM
